Among the data in ChEMBL document CHEMBL1125717, “Synthesis and biological evaluation of cyclopropyl analogues of 2-amino-5-phosphonopentanoic acid” (J Med Chem, 1991) are Ki and IC50 values, retold here.

A short description of experiment [1]: Compound was tested in vitro for Non N-methyl-D-aspartate glutamate receptor binding using [3H]- -Kainate. Set-up: species or system Rattus norvegicus. The gist of the method: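 Rat forebrain synaptic membranes (male Sprague–Dawley, 30–45 days old) were treated with 0.04% Triton X-100 for 30 min at 37 °C and washed in 50 mM Tris/acetate pH 7.4. Incubation used 0.5 nM [3H]kainate and graded compound concentrations, with 0.25–0.35 mg/mL membrane, for 60 min at 4 °C. Bound ligand was separated by centrifugation; 0.1 mM kainate defined nonspecific binding. IC50 was derived by logit–log and Ki by Cheng–Prusoff, from ≥3 triplicate experiments.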

The target in experiment [2] is Glutamate NMDA receptor. Nature of the experiment: Compound was tested in vitro for N-methyl-D-aspartate glutamate receptor binding using [3H]L-glutamate. Format: protein-complex assay. The gist of the method: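 Rat forebrain synaptic plasma membranes (male Sprague–Dawley, 30–45 days old) were pretreated with 0.04% Triton X-100 for 30 min at 37 °C and washed four times in 50 mM Tris/acetate, pH 7.4. Incubation: 10 nM [3H]-L-glutamate, membranes at 0.25–0.35 mg/mL final, 10 min at 4 °C, then filtration through PEI-treated filters. Nonspecific binding: 0.1 mM L-glutamate. IC50 by logit–log; Ki by Cheng–Prusoff. Mean ± SEM, ≥3 experiments in triplicate.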

Experiment [3] addresses Glutamate NMDA receptor. Kind of experiment: Compound was tested in vitro for its inhibitory activity against N-methyl-D-aspartate glutamate receptor using [3H]MK-801. Format: protein-complex assay. In a few lines: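 Functional modulation assay on washed rat synaptic membranes pretreated with 0.04% v/v Triton X-100. Incubated 30 min at 25 °C with 5.0 nM [3H]MK-801, 10.0 nM L-glutamate and graded compound concentrations in 50 mM Tris/acetate, pH 7.4. Filter-bound radioactivity counted by scintillation. Nonspecific binding: 60 μM MK-801. IC50 from logit–log transformation. Mean ± SEM, ≥3 experiments in triplicate.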

Experiment [4] in a line: Compound was tested in vitro for Non N-methyl-D-aspartate glutamate receptor binding using [3H]kainate. Set-up: species or system Rattus norvegicus. The gist of the method:
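Triton X-100-treated (0.04%, 30 min, 37 °C), washed rat forebrain synaptic membranes (male Sprague–Dawley, 30–45 days), 0.25–0.35 mg/mL final in 50 mM Tris/acetate, pH 7.4. Incubated with 0.5 nM [3H]kainate for 60 min at 4 °C; bound ligand separated by centrifugation. Nonspecific binding: 0.1 mM kainate. IC50 by logit–log; Ki by Cheng–Prusoff. Mean ± SEM, ≥3 experiments in triplicate.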

By Ki is commonly meant a measure of affinity in units of concentration, obtained from inhibition or displacement. Read a high Ki as a looser hold on the target. As for `NC(CCCP(=O)(O)O)C(=O)O` (centres undefined), the Ki in experiment [1] was more than 100 µM; in experiment [2], 0.42 µM.

What is called IC50 is the concentration needed to halve the response being measured. High values mean a need for much substance, low ones inhibition by little substance. In experiment [3], `N[C@@]1(C(=O)O)CC1CCP(=O)(O)O` (some centres undefined) registered an IC50 of 18.1 µM. The Ki in experiment [4] is more than 100 µM; in experiment [2], 26.7 µM.

With `N[C@]1(C(=O)O)CC1CCP(=O)(O)O` (some centres undefined), the IC50 in experiment [3] turned out to be 15.2 µM. The results for the Ki in experiment [4] and in experiment [2] were more than 100 µM and 18.7 µM, respectively.

With `NC(C(=O)O)C1CC1CCP(=O)(O)O` (centres undefined), the Ki in experiment [4] is more than 100 µM; in experiment [2] it was more than 50 µM.

The compound `N[C@H](C[C@@H]1CC1P(=O)(O)O)C(=O)O` (some centres undefined) came in with an IC50 in experiment [3] of 2.7 µM. The Ki in experiment [4] is more than 100 µM; in experiment [2], 1.6 µM.

`NC(C(=O)O)C1CC1CP(=O)(O)O` (stereo in doubt; 13a) registered an IC50 in experiment [3] of 22.6 µM. In addition, the Ki in experiment [2] was 18.9 µM.

With `NC(C(=O)O)C1CC1CP(=O)(O)O` (stereo in doubt; 13b), in experiment [3], the IC50 worked out at 13.3 µM. For the same compound, the Ki is more than 100 µM in experiment [4] and 9.5 µM in experiment [2].

With `NC(C(=O)O)C1CC1CCCP(=O)(O)O` (stereo in doubt; 33c), the values for the Ki in experiment [4] and in experiment [2] were more than 100 µM and 12.5 µM, respectively.

In the case of `NC(C(=O)O)C1CC1CCCP(=O)(O)O` (stereo in doubt; 33d), the Ki in experiment [2] is more than 50 µM.

In experiment [3], `O=C(O)[C@@H]1C[C@H](CP(=O)(O)O)CCN1` [SELFOTEL] showed an IC50 of 0.14 µM. In addition, the Ki in experiment [4] is more than 100 µM; in experiment [2] it was 0.16 µM.
